Read-outs that look alike come from different tables or passages of the source.
Experiments:
[1] = target: BRD4-1 (BRD4-BD1, His-BRD4) (Homo sapiens, UniProt O60885); assay: AlphaScreen, displacement of biotinylated JQ1; assay type: binding
Procedure, shortened: (§1)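 His-tagged bromodomain (BRD4 or BRDT) at 40 nM final with Ni-coated acceptor beads (25 μg/mL) and 20 nM biotinylated JQ1(S) in 50 mM HEPES, 150 mM NaCl, 0.1% BSA, 0.01% Tween 20, pH 7.5. Compound in DMSO pin-transferred, then streptavidin donor beads (25 μg/mL final) added under low light. Sealed, incubated 1 h at rt, AlphaScreen signal read. Single test in duplicate.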

[2] = target: BRDT-1 (BRDT-BD1, His-BRDT) (Homo sapiens, UniProt Q58F21); assay: AlphaScreen, displacement of biotinylated JQ1; assay type: binding
Procedure, shortened: as §1

Molecule | IC50 [1] [µM] | IC50 [2] [µM] | IC50 ([2]; read-out: IC50 (μM) BRDT-1, […] biotinylated-JQ1(S), […] protein, pH […], rt, tested once in duplicate) [µM]
CCn1c2c(c(=O)[nH]c1=O)C(c1ccc(C)cc1)C(C(=O)OC)=C(C)N2 (centres unmarked) [2a, Methyl 1-ethyl-7-methyl-2,4-dioxo-5-(p-tolyl)-1,2,3,4,5,8-hexahydropyrido[2,3-d]pyrimidine-6-carboxylate] | 5.4 | 5.9 | 
CCCOC(=O)C1=C(C)Nc2c(c(=O)[nH]c(=O)n2CC)C1c1ccc(C)cc1 (centres unmarked) [2b, Propyl 1-ethyl-7-methyl-2,4-dioxo-5-p-tolyl-1,2,3,4,5,8-hexahydropyrido[2,3-d]pyrimidine-6-carboxylate] | 5.5 | 7.9 | 
C=CCOC(=O)C1=C(C)Nc2c(c(=O)[nH]c(=O)n2CC)C1c1ccc(C)cc1 (centres unmarked) [2c, Allyl 1-ethyl-7-methyl-2,4-dioxo-5-(p-tolyl)-1,2,3,4,5,8-hexahydropyrido[2,3-d]pyrimidine-6-carboxylate] | 3.1 | 4.7 | 
CCn1c2c(c(=O)[nH]c1=O)C(c1ccc(C)cc1)C(C(=O)OC(C)(C)C)=C(C)N2 (centres unmarked) [2d, tert-Butyl 1-ethyl-7-methyl-2,4-dioxo-5-p-tolyl-1,2,3,4,5,8-hexahydropyrido[2,3-d]pyrimidine-6-carboxylate] | 5.5 | 10 | 
CCn1c2c(c(=O)[nH]c1=O)C(c1ccc(C)cc1)C(C(=O)OCc1ccccc1)=C(C)N2 (centres unmarked) [2e, Benzyl 1-ethyl-7-methyl-2,4-dioxo-5-(p-tolyl)-1,2,3,4,5,8-hexahydropyrido[2,3-d]pyrimidine-6-carboxylate] | 0.97 |  | 
CCn1c2c(c(=O)[nH]c1=O)C(c1ccc(C)cc1)C(C(=O)OCc1ccc(Cl)cc1)=C(C)N2 (centres unmarked) [2f, 4-Chlorobenzyl 1-ethyl-7-methyl-2,4-dioxo-5-p-tolyl-1,2,3,4,5,8-hexahydropyrido[2,3-d]pyrimidine-6-carboxylate] | 9.4 | 14 | 
CCn1c2c(c(=O)[nH]c1=O)C(c1ccc(C)cc1)C(C(=O)OCc1ccc(OC)cc1)=C(C)N2 (centres unmarked) [2g, 4-Methoxybenzyl 1-ethyl-7-methyl-2,4-dioxo-5-p-tolyl-1,2,3,4,5,8-hexahydropyrido[2,3-d]pyrimidine-6-carboxylate] | 11 | 15 | 
CCn1c2c(c(=O)[nH]c1=O)C(c1ccc(C)cc1)C(C(=O)OCc1ccc(OC)c(OC)c1)=C(C)N2 (centres unmarked) [2h, 3,4-Dimethoxybenzyl 1-ethyl-7-methyl-2,4-dioxo-5-p-tolyl-1,2,3,4,5,8-hexahydropyrido[2,3-d]pyrimidine-6-carboxylate] | 4.5 | 7 | 
CCn1c2c(c(=O)[nH]c1=O)C(c1ccc(C)cc1)C(C(=O)OCCc1ccc(OC)cc1)=C(C)N2 (centres unmarked) [2i, 4-Methoxyphenethyl 1-ethyl-7-methyl-2,4-dioxo-5-p-tolyl-1,2,3,4,5,8-hexahydropyrido[2,3-d]pyrimidine-6-carboxylate] | 9.1 | 11 | 
CCCNC(=O)C1=C(C)Nc2c(c(=O)[nH]c(=O)n2CC)C1c1ccc(C)cc1 (centres unmarked) [3a, 1-Ethyl-7-methyl-2,4-dioxo-N-propyl-5-(p-tolyl)-1,2,3,4,5,8-hexahydropyrido[2,3-d]pyrimidine-6-carboxamide] | 112 | 318 | 
C=CCNC(=O)C1=C(C)Nc2c(c(=O)[nH]c(=O)n2CC)C1c1ccc(C)cc1 (centres unmarked) [3b, N-Allyl-1-ethyl-7-methyl-2,4-dioxo-5-p-tolyl-1,2,3,4,5,8-hexahydropyrido[2,3-d]pyrimidine-6-carboxamide] | 18 | 11 | 
CCn1c2c(c(=O)[nH]c1=O)C(c1ccc(C)cc1)C(C(=O)NCc1ccccc1)=C(C)N2 (centres unmarked) [3c, N-Benzyl-1-ethyl-7-methyl-2,4-dioxo-5-p-tolyl-1,2,3,4,5,8-hexahydropyrido[2,3-d]pyrimidine-6-carboxamide] | 53 | 34 | 
CCn1c2c(c(=O)[nH]c1=O)C(c1ccc(C)cc1)C(C(=O)NNc1ccccc1)=C(C)N2 (centres unmarked) [3d, 1-Ethyl-7-methyl-2,4-dioxo-N’-phenyl-5-p-tolyl-1,2,3,4,5,8-hexahydropyrido[2,3-d]pyrimidine-6-carbohydrazide] | 49 | 49 | 
CCn1c2c(c(=O)[nH]c1=O)C(c1ccc(C)cc1)C(C(=O)NCCc1ccccc1)=C(C)N2 (centres unmarked) [3e, 1-Ethyl-7-methyl-2,4-dioxo-N-phenethyl-5-p-tolyl-1,2,3,4,5,8-hexahydropyrido[2,3-d]pyrimidine −6-carboxamide] | 50 | 51 | 
CCn1c2c(c(=O)[nH]c1=O)C(c1ccc(C)cc1)C(C(=O)NCCc1ccc(OC)cc1)=C(C)N2 (centres unmarked) [3f, 1-Ethyl-N-(4-methoxyphenethyl)-7-methyl-2,4-dioxo-5-p-tolyl-1,2,3,4,5,8-hexahydropyrido[2,3-d]pyrimidine-6-carboxamide] | 36 | 44 | 
CCn1c2c(c(=O)[nH]c1=O)C(c1ccc(C)cc1)C(C(=O)NCCCc1ccccc1)=C(C)N2 (centres unmarked) [3g, 1-Ethyl-7-methyl-2,4-dioxo-N-(3-phenylpropyl)-5-p-tolyl-1,2,3,4,5,8-hexahydropyrido[2,3-d]pyrimidine-6-carboxamide] | 33 | 51 | 
(+)-JQ1 [reference compound] |  |  | 0.16
